Here are results for 20 molecules from ChEMBL document CHEMBL4715836, “Synthesis and characterization of quinoline-carbaldehyde derivatives as novel inhibitors for leishmanial methionine aminopeptidase 1” (Eur J Med Chem, 2020).

Active and inactive are the calls of the source. The rule behind the calls is not given here.

Assay [1] can be described thus: Inhibition of Leishmania donovani MetAP1 expressed in Escherichia coli BL21 (DE3) using L-methionine-4-methyl-coumary1-7-amide as substrate preincubated for 30 mins followed by substrate addition and measured at 1 min interval for 30 mins by spectrofluorometric method. An outline of the steps: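 His-tagged LdMetAP1 from pET28a, purified by Ni-NTA and gel filtration. Enzyme preincubated 30 min in metal-supplemented assay buffer with compound. L-Met-AMC added at 125 µM and fluorescence recorded. Percent inhibition taken as the net fluorescence decrease against control reactions; IC50 from a range of compound concentrations.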

In assay [2] the test system is Leishmania donovani. Put plainly: Binding affinity to Leishmania donovani MetAP1 expressed in Escherichia coli BL21 (DE3) assessed as intrinsic fluorescence quenching of tryptophan residues measured after 30 mins by fluorescence spectroscopic method. An outline of the steps: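 LdMetAP1 at 1 µM final in 20 mM Tris-HCl pH 7.5, 50 mM NaCl, incubated with compounds for 30 min at 25°C. Tryptophan fluorescence read at excitation ~295 nm, emission ~300-400 nm. F0/F1 plotted against compound concentration. KSV from linear regression; binding parameters from modified Stern-Volmer plots.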

Assay [3] in a line: Binding affinity to Leishmania donovani MetAP1 expressed in Escherichia coli BL21 (DE3) by surface plasmon resonance analysis. An outline of the steps: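 Recombinant LdMetAP1 amine-coupled to a CM-5 dextran chip. Running and injection buffer was 1X PBS pH 7.4 with 0.05% P-20. Compounds in 2% DMSO injected over the chip at a range of concentrations to record response units. After solvent correction, kinetics fitted to a 1:1 Langmuir binding model.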
For orientation: In SPR one partner is held on a chip, and binding of the other changes the refractive index at the surface.

The nature of assay [4]: Cytotoxicity against mouse embryonic fibroblasts measured after 48 hrs by MTT assay. The note with it: Fibroblast. The method in brief:
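Mouse embryonic fibroblasts exposed to compounds at 0, 50, 100 and 200 µM for 48 h. MTT solution (5 mg/ml) then added for 4 h at 37°C. Formazan dissolved in DMSO and absorbance read at 570 nm.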

For assay [5], the system named is Leishmania donovani. Put plainly: Uncompetitive inhibition of Leishmania donovani MetAP1 expressed in Escherichia coli BL21 (DE3) at 1 to 10 uM using varying levels of L-methionine-4-methyl-coumary1-7-amide as substrate preincubated for 30 mins followed by substrate addition and measured for 30 mins by Lineweaver-burk plot analysis. The conditions noted are these: dose 1-10 µM, time 60.0 min.

Assay [6] has as its system Leishmania donovani. Put plainly: Competitive inhibition of Leishmania donovani MetAP1 expressed in Escherichia coli BL21 (DE3) at 1 to 10 uM using varying levels of L-methionine-4-methyl-coumary1-7-amide as substrate preincubated for 30 mins followed by substrate addition and measured for 30 mins by Lineweaver-burk plot analysis. The note with it: dose 1-10 µM, time 60.0 min.

Usually IC50 stands for the point on the concentration scale where inhibition reaches its midpoint. In turn, `O=C1CSC(c2ccc3cccc(O)c3n2)N1c1ccccc1` (stereo unspecified) had a half-inhibitory concentration (IC50) in assay [1] of 79.9 µM.
As for `COc1cc(N2C(=O)CSC2c2ccc3cccc(O)c3n2)cc(OC)c1OC` (stereo unspecified), in assay [1], the IC50 came to 12.9 µM.
Molecule `Cc1cccc(N2C(=O)CSC2c2ccc3cccc(O)c3n2)c1` (stereo unspecified) yielded an IC50 in assay [1] of 27.9 µM.
`O=C1CSC(c2ccc3cccc(O)c3n2)N1c1ccc(F)cc1` (stereo unspecified) registered an IC50 in assay [1] of 45.5 µM.
The same measure, in the same setting: the same measure for `O=C1CSC(c2ccc3cccc(O)c3n2)N1c1cccc(Br)c1` (stereo unspecified): 46.1 µM.
Same read-out and setting: the same measure for `COc1ccccc1N1C(=O)CSC1c1ccc2cccc(O)c2n1` (stereo unspecified): 18.4 µM; for `CC(C)c1ccc(N2C(=O)CSC2c2ccc3cccc(O)c3n2)cc1` (stereo unspecified): 37.4 µM; for `COc1cc(OC)cc(N2C(=O)CSC2c2ccc3cccc(O)c3n2)c1` (stereo unspecified): 18.4 µM.
Same read-out and setting: the same measure for `COc1cccc(N2C(=O)CSC2c2ccc3cccc(O)c3n2)c1` (stereo unspecified): 39.7 µM; for `O=C1CSC(c2ccc3cccc(O)c3n2)N1c1cccc(OC(F)(F)F)c1` (stereo unspecified): 46.4 µM.
Consider `O=C1CSC(c2ccc3cccc(O)c3n2)N1c1ccc(Br)cc1` (stereo unspecified), for which the concentration for half-maximal inhibition (IC50) in assay [1] turned out to be 36.8 µM.
For `COc1ccc(N2C(=O)CSC2c2ccc3cccc(O)c3n2)cc1` (stereo unspecified), inhibition in assay [1] was half-maximal at 62.5 µM (IC50).
The term Kd denotes the free concentration of one partner at which half of the binding sites on the other are occupied at equilibrium, for simple one-to-one binding. High values mean a looser complex, low ones a tighter complex. In the case of `O=C1CSC(c2ccc3cccc(O)c3n2)N1c1cccc(F)c1` (stereo unspecified), in the assay with Leishmania donovani [2], the Activity result was “Dose-dependent effect”. Binding in assay [3] was put at a Kd of 0.000161 µM. Further, the figures for the half-inhibitory concentration (IC50) in assay [4] and in assay [1] were 120 µM and 8.8 µM, respectively. In addition, the inhibition result in the assay on Leishmania donovani [5] was “Active”.
On to `Cc1ccc(N2C(=O)CSC2c2ccc3cccc(O)c3n2)cc1` (stereo unspecified), for which the Activity entry in the assay on Leishmania donovani [2] is “Dose-dependent effect”. In assay [3], this molecule had a Kd of 0.0215 µM. The results for the IC50 in assay [4] and in assay [1] were over 200 µM and 1.31 µM, respectively. In addition, the inhibition result in the assay on Leishmania donovani [6] was “Active”.
For `N#Cc1cccc(N2C(=O)CSC2c2ccc3cccc(O)c3n2)c1` (stereo unspecified) the same measures were “Dose-dependent effect”, 0.0154 µM, over 250 µM, 11.7 µM and “Active”.
Regarding `COc1ccc(N2C(=O)CSC2c2ccc3cccc(O)c3n2)cc1OC` (stereo unspecified), 26.4 µM corresponded to half-maximal inhibition in assay [1] (IC50).
As for `O=C1CSC(c2ccc3cccc(O)c3n2)N1c1ccc(C(F)(F)F)cc1` (stereo unspecified), in assay [1], 54.1 µM corresponded to half-maximal inhibition (IC50).
Regarding `O=C1CSC(c2ccc3cccc(O)c3n2)N1c1ccc(Cl)cc1` (stereo unspecified), in the assay on Leishmania donovani [2], the Activity result is “Dose-dependent effect”. The same molecule displayed a Kd in assay [3] of 0.015 µM. The results for the IC50 in assay [4] and in assay [1] were over 200 µM and 1.1 µM, respectively. Moreover, in the assay on Leishmania donovani [6], the inhibition entry was “Active”.
In turn, `O=C1CSC(c2ccc3cccc(O)c3n2)N1c1ccc(I)cc1` (stereo unspecified) returned a 50% inhibitory concentration (IC50) in assay [1] of 252 µM.
Same read-out and setting: the same measure for `O=C1CSC(c2ccc3cccc(O)c3n2)N1c1ccc(Oc2ccccc2)cc1` (stereo unspecified): 43.8 µM.
